Wee1 stabilizer: human Wee1 degradation inhibition, primary screen | P30291 | HeLa Luc-Wee1K328M stability, luciferase luminescence; 100% = proteasome inhibitor MG132 effect | reporter increase, % at 5 µM | 1.2% of 220,000 active | AID 1321;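 active means activation above the mean of all tested compounds plus 3 SD, set per screening run, cut at about 8.8% in these data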;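 further: cells exposed to compound for 20 h before luminescence read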
RBBP9 inhibitor: blocks human serine hydrolase RBBP9; O75884; recombinant RBBP9, FP-Rh probe fluorescence polarization; inhibition, % at 7.94 µM; 0.2% of 220,000 active;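 active means inhibition above the campaign mean of all tested compounds plus 3 SD, cut at about 14% in these data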
Target sequence (O75884 whole entry, looked up): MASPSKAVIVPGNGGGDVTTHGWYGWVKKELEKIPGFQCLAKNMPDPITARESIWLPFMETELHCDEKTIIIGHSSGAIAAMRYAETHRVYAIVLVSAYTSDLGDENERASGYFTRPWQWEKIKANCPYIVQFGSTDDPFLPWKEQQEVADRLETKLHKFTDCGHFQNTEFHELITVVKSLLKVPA
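System: RBBP9 protein | Quantity: 2.5 µM RBBP9 dispensing solution, before mixing | Reagent: FP-Rh probe, 375 nM dispensing solution | Timing: Enzyme-compound preincubation 30 min, then probe labeling 45 min, 25 °C | Measured by: Fluorescence polarization | Read-out: % inhibition | Replication: One well per compound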
m-calpain inh: calpain II (pig) inhibition; 0.37% of 220,000 active; purified calpain II, fluorogenic peptide substrate, 30 min; AID 1236; inhibition, % at 16 µM;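 active means inhibition above about 50%, limit read from the data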
TNF necrop inh: blocks TNF-alpha induced death of Jurkat FADD-/- cells | Jurkat FADD-/- TNF necroptosis rescue, ATP luminescence, 24 h; 0 = TNF only, 100 = no-TNF cells | activation (protection from cell death), % at 10 µM | 0.068% of 220,000 active | AID 463075;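 active means activation, meaning protection from cell death, of at least 50% relative to plate controls; inactive means activation below 50%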;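 further: necroptosis triggered by 40 ng/mL TNF-alpha added together with compound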
Pf gametocyte: P. falciparum stage V gametocyte viability inhibition; P. falciparum stage V gametocytes, ATP luminescence, 24 h; inhibition, % at 10.9 µM; 0.065% of 150,000 active;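 active means inhibition above the mean plus 3 SD of compounds within the control limits, set per campaign, cut at about 38% in these data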
L929 necroptosis: blocks zVAD induced death of L929 cells. L929 zVAD necroptosis rescue, ATP luminescence, 24 h; with zVAD 60 µM. viability rescue, % at 10 µM. 0.38% of 220,000 active. AID 1377;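 active means activation, scaled between plate controls, above about 75%, limit read from the data; inactive means activation under that limit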
Numbers stand for hits; i = inactive; nt = no result shown. Only some compounds are listed: those with a hit (about 2.1% of all), similar ones and a draw of the others.

SMILES | Wee1 stabilizer | RBBP9 inhibitor | m-calpain inh | TNF necrop inh | Pf gametocyte | L929 necroptosis
CC12CC(c3ccccc3O1)N(C(=O)c1ccco1)C(=S)N2c1ccc(F)cc1 (stereo not drawn) | i | i | i | i | nt | i
Cc1c(C(=O)N/N=C/c2ccc(O)c(Br)c2)sc(N)c1C#N | i | i | i | i | i | 76
O=C(CSc1ccc(Cl)cc1)NC1CCCC1 | i | i | i | i | i | i
Cc1ccc(S(=O)(=O)Cn2nnnc2CN2CCCC3(CCCCC3)C2)cc1 | i | i | i | i | nt | i
Fc1cccc(CSc2ccc(-c3ccco3)nn2)c1 | i | i | i | i | nt | i
COCCN(C(=O)c1snc(C(N)=O)c1N)C(C(=O)NC1CCCCC1)c1ccc(N(C)C)cc1 (stereo not drawn) | nt | nt | nt | nt | i | nt
O=C(NC(=S)Nc1cccnc1)c1cccs1 | i | i | i | i | i | i
Cc1cc(C(=O)Nc2ccc(N3CCCC3)c(Cl)c2)ccc1[N+](=O)[O-] | i | i | 50 | i | i | i
O=C(c1ccc([N+](=O)[O-])cc1)N1CCSC1c1ccccc1Cl (stereo not drawn) | i | i | i | 50.9 | i | i
CC/C(=N\NC(=O)c1ccc(N(C)C)cc1)c1ccccc1 | 9.5 | i | i | i | i | i
COc1cc(C2(c3ccc(O)c(OC)c3)C(=O)Nc3c(C)cc(Br)cc32)ccc1O | nt | nt | nt | nt | i | nt
CC(=O)C1=C(O)C(=O)N(c2nccs2)C1c1ccc(Br)cc1 (stereo not drawn) | 9.1 | i | i | i | i | i
CC1CCN(C(=O)CN2C(=O)c3ccccc3S2(=O)=O)CC1 | 9.3 | i | i | i | nt | i
COc1ccc(/C=N/c2c(-c3ccco3)nc3ccccn23)cc1OC | 9.0 | i | i | i | i | i
COc1ccc(OC)c(NC(=O)CC(NC(C)=O)c2ccccc2)c1 (stereo not drawn) | i | i | i | i | i | i
Cc1cc(SCC(=O)N/N=C/c2ccc(O)c(O)c2O)c(C)cc1Br | i | i | i | i | 39.1 | i
O=C(Nc1ccccn1)c1cc2cc([N+](=O)[O-])ccc2s1 | 9.4 | i | i | i | i | i
O=C1OCCN1C(=O)[C@H]1[C@H](c2ccc([N+](=O)[O-])cc2)C(c2cccc(Cl)c2)=NN1c1ccccc1 | 10 | i | i | i | nt | i
Cc1ccc(S(=O)(=O)N2CCCCC2)cc1NC(=O)COC(=O)c1ccc2c(c1)OCO2 | i | i | 56 | i | i | nt
CC12CC3(C)CC(C)(C1)CC(C(=O)NCC(=O)O)(C2)C3 | i | i | i | i | i | i
COc1cccc2cc(C(C)OC(=O)Nc3ccc(C)cc3)oc12 (stereo not drawn) | 9.1 | i | i | i | i | i
CCC(=O)Nc1ccccc1Oc1ccccc1 | i | i | i | i | i | i
N=C1C(c2nc3ccccc3[nH]2)=C(O)CN1C1CCCCC1 | i | i | i | i | i | i
CCS(=O)(=O)N1Cc2ccccc2CC1C(=O)Nc1cccc(C)c1 (stereo not drawn) | 9.9 | i | i | i | i | i
Cc1ccc(NC(=O)N2CCN(C/C=C/c3ccccc3)CC2)cc1 | i | i | i | i | i | i
SMILES | Wee1 stabilizer | RBBP9 inhibitor | m-calpain inh | TNF necrop inh | Pf gametocyte | L929 necroptosis
CC(Cc1cccs1)NC(=O)Nc1ccc([N+](=O)[O-])cc1 (stereo not drawn) | i | i | i | i | i | i
O=C(NCCN1CCN(Cc2ccccc2Cl)CC1)Nc1ccccc1 | i | i | i | i | nt | i
COc1ccc(N(CC(=O)NC(C)(C)C)C(=O)CCC(=O)Nc2nccs2)c(OC)c1 | nt | nt | nt | nt | i | nt
CC(=O)Nc1ccc(SCC(=O)Nc2ccc(Cl)cn2)cc1 | i | i | i | i | i | i
COc1ccccc1C(=O)O/N=C(\N)c1ccccn1 | 9.1 | i | i | i | i | i
OC(C#CCN1CCCCCC1)(c1ccccc1)c1cccnc1 (stereo not drawn) | i | i | i | i | i | i
O=S(=O)(Nc1ccc(S(=O)(=O)Nc2ccccc2)cc1)c1ccccc1 | 9.2 | i | i | i | i | i
C=CCn1c(COc2cccc(C)c2)nnc1SCC(=O)c1c(N)n(C)c(=O)n(C)c1=O | nt | nt | nt | nt | i | nt
O=C(O)c1cc(NN=Nc2ccc(Br)cc2)cc([N+](=O)[O-])c1 | i | i | 60 | i | i | i
CNC(=O)COC(=O)c1ccc(Cl)c(S(=O)(=O)N2CCCC2)c1 | 10 | i | i | i | i | i
COc1ccc(C(=O)COC(=O)c2ccc(NC(C)=O)cc2)cc1[N+](=O)[O-] | i | i | i | i | i | i
COc1ccc(/C=C/C(=O)c2ccccc2O)cc1 | i | i | i | i | nt | i
CCn1cc(CNCc2c(C(=O)N3CCCCC3)nc3c(C)cccn23)cn1 | i | i | i | i | i | i
CCN(CC)C(=S)SC1=CCS(=O)(=O)C1 | 10.1 | i | i | i | i | i
O=C(O)c1ccc(N=c2oc3cc(O)ccc3cc2C(=O)NCc2ccccc2)cc1 | i | i | i | i | 42 | i
CCCN(C#N)c1nc(NCC)nc(NC(C)C)n1 | i | i | 52.2 | i | i | i
O=C(CSc1nnc(CCCOc2ccc(Cl)cc2Cl)o1)Nc1ccc(C(=O)O)cc1 | i | i | i | i | i | i
CNC(=S)Nc1cccc([N+](=O)[O-])c1 | i | i | i | i | i | i
Nc1nc(SCC(=O)Nc2ccc(Cl)c(S(=O)(=O)N3CCOCC3)c2)n[nH]1 | i | i | i | i | i | i
N#CC(c1ccncc1)(c1ncc(C(F)(F)F)cc1Cl)N1CCOCC1 (stereo not drawn) | i | i | 69.3 | i | i | i
Cc1cc(C(=O)N/N=C/c2sccc2C)no1 | i | i | i | i | nt | i
c1ccc2sc(-c3ccc4c(c3)OCO4)nc2c1 | 14 | i | i | i | nt | i
CSc1nc(SCC(=O)O)c2sc3nc(-c4ccccc4)c4c(c3c2n1)CCC4 | i | i | 89.8 | i | i | i
C/C(=C\c1cc2ccccc2o1)C1Nc2cccc3cccc(c23)N1 | nt | nt | nt | nt | i | nt
CC(=O)c1cccc(NC(=O)c2ccoc2C)c1 | i | i | i | i | nt | i
SMILES | Wee1 stabilizer | RBBP9 inhibitor | m-calpain inh | TNF necrop inh | Pf gametocyte | L929 necroptosis
N#CCCOC1(C#CCN2CCCC2)CCCCC1 | nt | nt | nt | nt | i | nt
C=CCn1c(COc2ccc(Cl)cc2)nnc1SCC(=O)c1c(N)n(C)c(=O)n(C)c1=O | 10.2 | i | i | i | i | i
CS(=O)(=O)N(CC(=O)Nc1ccc2c(c1)OCO2)Cc1ccccc1 | i | i | i | i | nt | i
COc1cccc(NC(=O)CSC2=C(C#N)C(c3ccco3)C3=C(CCCC3=O)N2)c1 (stereo not drawn) | 10 | i | i | i | nt | i
CCOC(=O)c1sc2nc(-c3ccccc3)ccc2c1N | 10.5 | i | i | i | i | i
Fc1cccc(Oc2nc3ccccc3n3cccc23)c1 | i | i | i | i | i | i
CCC(C)NS(=O)(=O)c1ccc(NC(C)=O)cc1 (stereo not drawn) | i | i | i | i | i | i
O=C(CSCc1ccc(F)cc1)Nc1ccc(F)cc1 | i | i | i | 78.8 | i | i
CN1CCN(C(=O)c2ccccc2NC(=O)C(C)(C)C)CC1 | i | i | i | i | nt | i
